Measured values as given in ChEMBL document CHEMBL4376841, “Discovery of a Synergistic Inhibitor of cAMP-Response Element Binding Protein (CREB)-Mediated Gene Transcription with 666-15” (J Med Chem, 2019).
Activity calls are given as the source filed them. The rule behind the calls is not given here.

What was measured:
[1] = Drug metabolism in pH 7.4 PBS assessed as 3-(3-aminopropoxy)-N-(4-chloro-2-hydroxy-phenyl)naphthalene-2-carboxamide formation by NMR analysis
[2] = Solubility in ddIH2O; assay type: physicochemical; settings: ddIH2O (double-deionized water)
[3] = Drug metabolism in pH 7.4 PBS assessed as 3,4-Dihydronaphtho[2,3-f][1,4]oxazepin-5(2H)-one formation by NMR analysis
[4] = Drug metabolism in pH 7.4 PBS assessed as tert-butyl 3-(3-(2-(tert-butoxycarbonyloxy)-4-chlorophenylcarbamoyl)naphthalen-2-yloxy)propylcarbamate formation by NMR analysis
[5] = Inhibition of CREB (unknown origin) expressed in HEK293T cells assessed as inhibition of forskolin-induced CREB transcription activity incubated for 30 mins by luciferase reporter gene assay; assay type: cell-based; settings: Homo sapiens, HEK-293T, 0.5 h
Method in brief: (§1)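 HEK293T cells were transfected for 3 h with pCRE-RLuc (Renilla luciferase driven by three tandem CRE copies), then replated and left to attach overnight. Compounds, alone or combined, were added 30 min before Fsk (10 μM), followed by 5 h at 37 °C. Renilla luciferase was normalised to well protein (RLU/μg). IC50 came from nonlinear regression; at least two independent experiments in triplicate.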

[6] = Drug level in pH 7.4 PBS treated with 2-(3-(2-Aminoethoxy)-2-naphthamido)-5-chlorophenyl 3-(3- Aminopropoxy)-2-naphthoate Dihydrochloride assessed as compound formation by NMR analysis; assay type: physicochemical; settings: buffer
[7] = species on record: Homo sapiens; test: (§2) Synergistic potentiation of 2-(3-(2-Aminoethoxy)-2-naphthamido)-5-chlorophenyl 3-(3- Aminopropoxy)-2-naphthoate Dihydrochloride-induced inhibition of CREB (unknown origin) expressed in HEK293T cells assessed as inhibition of forskolin-induced CREB transcription activity at 5 to 10 uM incubated for 30 mins by luciferase reporter gene assay; assay type: cell-based; method in brief: as §1
[8] = Inhibition of Kix-Kid interaction (unknown origin) by biochemical split Renilla luciferase complementation assay; set-up: species or system Homo sapiens
[9] = species on record: Homo sapiens; test: as §2, with “activity by measuring combination index” for “activity”, “assay based Chou-Talalay method” for “assay”; assay type: cell-based
Method in brief: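 CRE-driven Renilla luciferase reporter in transfected HEK293T cells. Combinations were added 30 min before Fsk (10 μM) for 5 h. Activity was normalised to protein. Combination indexes were calculated by the Chou-Talalay method: CI > 1.0 antagonism, CI = 1.0 additive, CI < 1.0 synergy.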

[10] = species on record: Homo sapiens; test: (§3) Inhibition of CREB in HEK293T cells assessed as inhibition of Fsk-induced NR4A2 gene expression at 5 uM pre-incubated for 1 hr before Fsk stimulation for 45 mins by qRT-PCR analysis; assay type: cell-based
Method in brief: (§4)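 HEK293T cells in DMEM/10% FBS were pretreated with compounds, singly or in combination, for 1 h, then stimulated with Fsk (10 μM) for 45 min. Total RNA was isolated and NR4A2 transcript measured by qRT-PCR using the ΔΔCt method, with HPRT as reference. SEM of two independent experiments in triplicate; Student t-test.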

[11] = species on record: Homo sapiens; test: as §3, with “Synergistic potentiation of 50 nM 2-(3-(2-Aminoethoxy)-2-naphthamido)-5-chlorophenyl 3-(3- Aminopropoxy)-2-naphthoate Dihydrochloride-induced inhibition” for “Inhibition”; assay type: cell-based; method in brief: as §4
[12] = test system: MDA-MB-231; test: Growth inhibition of human MDA-MB-231 cells at 0.5 to 1 uM incubated for 72 hrs by MTT assay; assay type: functional, cell-based
Method in brief: (§5)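 MDA-MB-231 cells were seeded at 1000/well, attached overnight, then given compounds (alone or combined) for 72 h at 37 °C. MTT (0.5 mg/mL) was added for 3 h, formazan dissolved in DMSO, and A570 read. Growth % = 100×(A_treated − A_initial)/(A_control − A_initial), with time-0 baseline.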

[13] = test system: MDA-MB-231; test: Synergistic potentiation of 2-(3-(2-Aminoethoxy)-2-naphthamido)-5-chlorophenyl 3-(3- Aminopropoxy)-2-naphthoate Dihydrochloride-induced growth inhibition of human MDA-MB-231 cells incubated for 72 hrs by MTT assay; assay type: functional; method in brief: as §5

Question: With `Cl.Cl.NCCCOc1cc2ccccc2cc1C(=O)Oc1cc(Cl)ccc1NC(=O)c1cc2ccccc2cc1OCCN` as the compound, how does the Drug metabolism [1] read?
Answer: Its Drug metabolism is “Metabolite detected”.

Question: And the solubility [2]?
Answer: Its solubility is > 100 mg/mL.

Question: What about the Drug metabolism [3] of the same compound?
Answer: The Drug metabolism was 29%.

Question: And the Drug metabolism [4]?
Answer: The Drug metabolism was 47%.

Question: What about the IC50 [5] of the same compound?
Answer: The IC50 was 0.25 µM.

Question: With `O=C1NCCOc2cc3ccccc3cc21` as the compound, how does the Drug uptake [6] read?
Answer: The Drug uptake was “Active”.

Question: What about the IC50 [5] of the same compound?
Answer: Its IC50 is > 50 µM.

Question: And the Activity [7]?
Answer: The Activity was “inactive”.

Question: With `CC(C)(C)OC(=O)NCCCOc1cc2ccccc2cc1C(=O)Nc1ccc(Cl)cc1OC(=O)C(C)(C)C` as the compound, how does the Drug uptake [6] read?
Answer: The Drug uptake was “Active”.

Question: With `Cl.NCCCOc1cc2ccccc2cc1C(=O)NCCOc1cc2ccccc2cc1C(=O)Nc1ccc(Cl)cc1O` as the compound, how does the solubility [2] read?
Answer: Its solubility is < 0.5 mg/mL.

Question: With `NCCCOc1cc2ccccc2cc1C(=O)Nc1ccc(Cl)cc1O` as the compound, how does the Drug uptake [6] read?
Answer: The Drug uptake was “Active”.

Question: What about the IC50 [5] of the same compound?
Answer: Its IC50 is 26.3 µM.

Question: What about the IC50 [8] of the same compound?
Answer: Its IC50 is > 50 µM.

Question: And the Activity [7]?
Answer: The Activity was “Active”.

Question: And the CI [9]?
Answer: The CI was < 1.

Question: What about the inhibition [10] of the same compound?
Answer: The inhibition was “inactive”.

Question: What about the Activity [11] of the same compound?
Answer: Its Activity is “Active”.

Question: What about the “growth inhibition (GI)” value [12] of the same compound?
Answer: The value was “inactive”.

Question: And the CI [13]?
Answer: The CI was <1.
